{"data": "Measurements of several laboratories", "target": "MAP/microtubule affinity-regulating kinase 4 (MARK4, Homo sapiens, UniProt Q96L34)", "One construct used (Q96L34 1-752)": "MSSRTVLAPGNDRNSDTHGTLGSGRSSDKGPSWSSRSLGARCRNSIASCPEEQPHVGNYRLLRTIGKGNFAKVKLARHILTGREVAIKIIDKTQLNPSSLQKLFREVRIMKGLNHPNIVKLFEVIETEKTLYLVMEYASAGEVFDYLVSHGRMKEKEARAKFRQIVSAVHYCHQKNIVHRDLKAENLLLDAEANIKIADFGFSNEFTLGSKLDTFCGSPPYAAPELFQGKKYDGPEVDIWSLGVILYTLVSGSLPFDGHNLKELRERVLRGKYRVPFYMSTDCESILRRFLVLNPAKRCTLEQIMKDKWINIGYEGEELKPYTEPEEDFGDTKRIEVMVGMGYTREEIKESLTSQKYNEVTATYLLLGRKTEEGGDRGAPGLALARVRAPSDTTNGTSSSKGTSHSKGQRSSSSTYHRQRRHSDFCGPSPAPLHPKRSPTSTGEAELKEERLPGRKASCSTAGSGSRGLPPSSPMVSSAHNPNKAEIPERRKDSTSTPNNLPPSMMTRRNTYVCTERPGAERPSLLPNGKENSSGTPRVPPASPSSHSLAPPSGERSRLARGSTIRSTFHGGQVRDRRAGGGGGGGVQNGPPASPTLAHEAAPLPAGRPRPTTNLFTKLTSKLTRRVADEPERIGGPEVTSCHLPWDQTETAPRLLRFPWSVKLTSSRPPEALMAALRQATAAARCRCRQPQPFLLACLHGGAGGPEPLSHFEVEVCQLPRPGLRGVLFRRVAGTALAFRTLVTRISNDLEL", "note": "Protocols differ between the studies behind these lines."}
{"Compound": "O=C(NCCCN1CCOCC1)c1ccc(Nc2ncc(Cl)c(-c3ccc(Cl)s3)n2)cc1", "test": "binding, competition with immobilised ligand", "setting": "1 µM", "remaining binding [%]": 24}
{"Compound": "Cc1cnn2ncc(-c3ccnc(N(C)C)n3)c2c1", "test": "binding", "setting": "1 µM", "remaining binding [%]": 91}
{"Compound": "O=C1CCc2cc(Nc3cc(OC4CCOCC4)c([N+](=O)[O-])cc3Cl)ccc2N1", "test": "cell-free assay, competition with immobilised ligand", "setting": "1 µM", "remaining binding [%]": 100}
{"Compound": "FC(F)(F)Oc1cccc(-c2cnc3ccc(-c4ccncc4)nn23)c1", "test": "cell-free assay, competition with immobilised ligand", "setting": "5 µM", "remaining binding [%]": 80}
{"Compound": "F[C@@H]1CCN(c2nccc(-c3cnn4ncccc34)n2)C1", "test": "binding", "setting": "1 µM", "remaining binding [%]": 100}
{"Compound": "CNCc1ccccc1-c1csc([C@@H](C)Nc2nc(C)nc3cc(OC)c(OC)cc23)c1", "test": "cell-free assay, competition with immobilised ligand", "setting": "1 µM", "remaining binding [%]": 100}
{"Compound": "O=C(Nc1c[nH]nc1C(=O)NC1CCNCC1)c1cc(F)cc(F)c1", "test": "binding, competition with immobilised ligand", "setting": "1 µM", "remaining binding [%]": 100}
{"Compound": "CN(C)c1ncc(F)c(-c2cnn3ncccc23)n1", "test": "binding", "setting": "1 µM", "remaining binding [%]": 100}
{"Compound": "O=C(O)c1cc(-c2ccc(C3CCNCC3)cc2)c2ccc(-c3ccc(C(F)(F)F)cc3)cc2c1", "test": "cell-free assay, competition with immobilised ligand", "setting": "1 µM", "remaining binding [%]": 100}
{"Compound": "CNC(=O)[C@@H]1CC[C@@H](n2c(-c3ccc4cnccc4c3)nc3ccc(C(=O)NCc4cccc(C(N)=O)c4)cc32)C1", "test": "binding, competition with immobilised ligand", "setting": "1 µM", "remaining binding [%]": 98}
{"Compound": "Cc1cnc(Nc2ccc(C(=O)N3CCC(N4CCCC4)CC3)cc2)nc1-c1cc2ccccc2s1", "test": "binding, competition with immobilised ligand", "setting": "1 µM", "remaining binding [%]": 35}
{"Compound": "CC1CCCN1c1nccc(-c2cnn3ncccc23)n1 (centres unmarked)", "test": "binding", "setting": "1 µM", "remaining binding [%]": 98}
{"Compound": "O=C(c1ccc(Nc2ncc(Cl)c(-c3ccc(Cl)s3)n2)cc1)N1CCC(N2CCCC2)CC1", "test": "binding, competition with immobilised ligand", "setting": "1 µM", "remaining binding [%]": 23}
{"Compound": "COc1ncc2cc3ccccc3nc2c1C#N", "test": "cell-free assay, competition with immobilised ligand", "setting": "5 µM", "remaining binding [%]": 64}
{"Compound": "CC(C)CC(=O)N1CCc2nc(-c3ccc(Br)cc3)nc(N(C)Cc3ccccc3)c2C1", "test": "cell-free assay, competition with immobilised ligand", "setting": "0.1 µM", "remaining binding [%]": 100}
{"Compound": "CCN1CCN(Cc2ccc(C(=O)Nc3ccc(C)c(Oc4ccc5c(c4)CC(=O)N5)c3)cc2C(F)(F)F)CC1", "test": "binding, competition with immobilised ligand", "setting": "1 µM", "remaining binding [%]": 88}
{"Compound": "CN(C)c1nccc(-c2cnn3ncccc23)n1", "test": "binding", "setting": "1 µM", "remaining binding [%]": 100}
{"Compound": "COc1cc(-c2cn(C3CCc4ccccc4N(CC(F)(F)F)C3=O)nn2)ccc1-n1ccc(C)n1 (centres unmarked)", "test": "cell-free assay, competition with immobilised ligand", "setting": "1 µM", "remaining binding [%]": 100}
{"Compound": "CN(C)c1nccc(-c2cnc3ncccn23)n1", "test": "binding", "setting": "1 µM", "remaining binding [%]": 93}
{"Compound": "CC(=O)Nc1c(C(C)=O)c(=O)n(C)c2nc(-c3ccc(Cl)cc3Cl)c(-c3ccc(Cl)cc3)cc12", "test": "cell-free assay, competition with immobilised ligand", "setting": "1 µM", "remaining binding [%]": 100}
